Laboratory results as given in ChEMBL document CHEMBL4699542, “Design and synthesis of novel methoxypyridine-derived gamma-secretase modulators” (Bioorg Med Chem, 2020).

Experiments:
Cytochrome P450 1A2 = target: T1, Cytochrome P450 1A2 (Homo sapiens, UniProt P05177); assay: Inhibition of recombinant CYP1A2 (unknown origin) by fluorescence-based assay; assay type: ADME
T1 sequence (P05177 whole entry): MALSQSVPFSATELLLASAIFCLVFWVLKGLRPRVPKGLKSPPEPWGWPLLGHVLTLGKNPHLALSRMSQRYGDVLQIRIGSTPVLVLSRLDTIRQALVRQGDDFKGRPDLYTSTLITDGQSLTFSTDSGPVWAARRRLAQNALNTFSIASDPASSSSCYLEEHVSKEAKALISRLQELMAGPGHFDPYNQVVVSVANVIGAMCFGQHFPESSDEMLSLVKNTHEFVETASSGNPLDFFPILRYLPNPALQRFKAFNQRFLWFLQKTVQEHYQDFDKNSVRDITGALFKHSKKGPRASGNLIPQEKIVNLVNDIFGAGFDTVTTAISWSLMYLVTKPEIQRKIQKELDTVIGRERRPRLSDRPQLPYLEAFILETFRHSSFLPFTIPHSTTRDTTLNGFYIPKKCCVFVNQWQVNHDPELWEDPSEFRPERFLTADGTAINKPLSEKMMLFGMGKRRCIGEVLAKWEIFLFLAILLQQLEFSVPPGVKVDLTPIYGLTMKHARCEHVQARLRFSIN
Outline: (§1)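 Recombinant CYP isoforms (five tested) screened for inhibition in fluorescence-based assays; IC50 in μM.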

[1] = Ratio of drug concentration in CD-1 mouse brain to plasma at 0.4 mg/kg, iv measured after 1 hr; assay type: ADME, organism-based
Gamma-secretase [2] = assay: Modulation of gamma secretase in human SH-SY5Y cells overexpressing wild type APP751 assessed as effect on amyloid beta38 level by meso scale discovery; assay type: cell-based
Gamma-secretase [3] = assay: Modulation of gamma secretase in human SH-SY5Y cells overexpressing wild type APP751 assessed as inhibition of amyloid beta (35 to 42 residues) formation incubated for overnight by ELISA; assay type: cell-based
Outline: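 SHSY5Y-APP751 cells plated at 75K/well and incubated overnight at 37 °C, then treated 24 h over 10 concentrations ([…]–10 μM, 1:3.16 steps, in duplicate). Medium Aβ42 measured by sandwich ELISA (Aβ35–42 capture, AP-conjugated Aβ1–12 detection, CDP-Star luminescence) against an Aβ42 standard curve.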

[4] = Half life in CD-1 mouse at 5 mg/kg, po administered as single dose measured up to 24 hrs; assay type: ADME, organism-based; conditions: in vivo
Outline: (§2)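 Male CD-1 mice, 6–8 weeks old, single dose by tail vein (1 mg/kg, 3% NMP/45% PEG300/12% ethanol/40% water) or oral gavage (5 mg/kg, 5% NMP/95% PEG300). Retro-orbital plasma sampled 0.083 (iv only) to 24 h, n=3/timepoint, and analysed by HPLC/MS/MS. Non-compartmental analysis. Half-life taken from the terminal phase using ≥3 non-zero points after Tmax.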

Gamma-secretase [5] = assay: Modulation of gamma secretase in human SH-SY5Y cells overexpressing wild type APP751 assessed as effect on amyloid beta40 level by meso scale discovery; assay type: cell-based
[6] = Drug level in brain of transgenic J20 mouse overexpressing human APP at 100 mg/kg, po administered via gavage for 3 consecutive days and measured after 4 hrs post last dose on day 3 by HPLC-MS/MS analysis; assay type: ADME, organism-based; conditions: time 3 day, read-out: Ct
Outline: (§3)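 Female J20 mice, 5–6 months old, given 25, 50 or 100 mg/kg orally (5% NMP/95% PEG300) daily for 3 days, n=5/dose. Plasma and brain taken 4 h after the final dose and analysed by LC-MS/MS. LLOQ was 1 ng/mL in plasma and 5 ng/g in brain.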

[7] = Drug level in brain of transgenic J20 mouse overexpressing human APP at 25 mg/kg, po administered via gavage for 3 consecutive days and measured after 4 hrs post last dose on day 3 by HPLC-MS/MS analysis; assay type: ADME, organism-based; conditions: time 3 day, read-out: Ct; outline: as §3
[8] = In vivo modulation of gamma secretase in transgenic J20 mouse overexpressing human APP assessed as reduction in plasma amyloid beta38 level at 25 mg/kg, po administered via gavage for 3 consecutive days and measured after 4 hrs post last dose on day 3 by meso scale discovery relative to control; assay type: functional; set-up: scale not given: the % may be the effect or the level left; conditions: time 3 day
Outline: (§4)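 Female J20 mice, 5–6 months old (n=5/dose), dosed orally at 25, 50 or 100 mg/kg or with vehicle (5% NMP/95% PEG300) for 3 consecutive days. Plasma was taken 4 h after the final dose. Aβ38/40/42 measured by Meso Scale multiplex immunoassay, with % reduction relative to vehicle. Mean ± SEM, ANOVA.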

[9] = In vivo modulation of gamma secretase in transgenic J20 mouse overexpressing human APP assessed as reduction in plasma amyloid beta38 level at 100 mg/kg, po administered via gavage for 3 consecutive days and measured after 4 hrs post last dose on day 3 by meso scale discovery relative to control; assay type: functional; set-up: scale not given: the % may be the effect or the level left; conditions: time 3 day; outline: as §4
[10] = Ratio of drug level in brain to plasma of transgenic J20 mouse overexpressing human APP at 100 mg/kg, po administered via gavage for 3 consecutive days and measured after 4 hrs post last dose on day 3 by HPLC-MS/MS analysis; assay type: ADME, organism-based; conditions: 72 h, time 3 day
Outline: (§5)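 Female J20 mice, 5–6 months old (n=5/dose), dosed by oral gavage once daily for 3 days in 5% NMP/95% PEG300 vehicle. Sacrificed 4 h after the day-3 dose. Plasma and brain drug levels measured by LC-MS/MS (LLOQ 1 ng/mL plasma, 5 ng/g brain). Ratio = brain level/plasma level.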

[11] = Metabolic stability in human liver microsomes assessed as parent compound remaining at 1 uM incubated for 30 mins; assay type: ADME, Microsome; conditions: microsomes, 0.5 h, 1 µM
Outline: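 Test compound at 1 μM incubated 30 min with human, rat or mouse liver microsomes (1 mg/mL); parent remaining expressed as %.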

[12] = Tmax in CD-1 mouse at 1 mg/kg, iv administered as single dose measured up to 24 hrs; assay type: ADME, organism-based; conditions: in vivo
Outline: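 Male CD-1 mice, 6–8 weeks old, single tail-vein dose in 3% NMP/45% PEG300/12% ethanol/40% sterile water. Retro-orbital plasma (K3EDTA) taken at 0.083, 0.25, 0.5, 1, 2, 4, 8 and 24 h, n=3/timepoint, analysed by HPLC/MS/MS. Non-compartmental analysis (Model 201, uniform weighting); Tmax read directly from the data.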

[13] = AUC infinity in CD-1 mouse at 5 mg/kg, po administered as single dose measured up to 24 hrs; assay type: ADME, organism-based; set-up: route oral, dose 5 mg/kg, time <=24; conditions: in vivo; outline: as §2
Gamma-secretase [14] = assay: Modulation of gamma secretase in human SH-SY5Y cells overexpressing wild type APP751 assessed as effect on amyloid beta42 level by meso scale discovery; assay type: cell-based
Cytochrome P450 2C9 = Cytochrome P450 2C9 (Homo sapiens, UniProt P11712); assay: Inhibition of recombinant CYP2C9 (unknown origin) by fluorescence-based assay; assay type: ADME; outline: as §1
Sequence of Cytochrome P450 2C9 (P11712 whole entry): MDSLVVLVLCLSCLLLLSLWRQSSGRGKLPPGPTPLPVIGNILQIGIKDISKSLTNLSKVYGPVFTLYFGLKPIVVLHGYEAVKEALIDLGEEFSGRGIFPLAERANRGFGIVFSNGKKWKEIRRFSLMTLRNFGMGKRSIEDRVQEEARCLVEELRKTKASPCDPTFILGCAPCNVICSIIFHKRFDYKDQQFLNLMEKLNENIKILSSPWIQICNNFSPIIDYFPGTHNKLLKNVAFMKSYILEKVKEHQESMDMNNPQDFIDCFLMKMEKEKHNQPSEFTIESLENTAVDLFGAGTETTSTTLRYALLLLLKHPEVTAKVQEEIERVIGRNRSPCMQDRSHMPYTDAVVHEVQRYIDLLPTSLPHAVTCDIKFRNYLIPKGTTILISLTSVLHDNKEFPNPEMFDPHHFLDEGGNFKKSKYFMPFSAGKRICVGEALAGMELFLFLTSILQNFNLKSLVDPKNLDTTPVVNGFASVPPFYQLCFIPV

[15] = Ratio of drug level in brain to plasma of transgenic J20 mouse overexpressing human APP at 25 mg/kg, po administered via gavage for 3 consecutive days and measured after 4 hrs post last dose on day 3 by HPLC-MS/MS analysis; assay type: ADME, organism-based; conditions: 72 h, time 3 day; outline: as §5
[16] = In vivo modulation of gamma secretase in transgenic J20 mouse overexpressing human APP assessed as reduction in plasma amyloid beta40 level at 50 mg/kg, po administered via gavage for 3 consecutive days and measured after 4 hrs post last dose on day 3 by meso scale discovery relative to control; assay type: functional; set-up: scale not given: the % may be the effect or the level left; conditions: time 3 day; outline: as §4
[17] = Cmax in CD-1 mouse at 1 mg/kg, iv administered as single dose measured up to 24 hrs; assay type: ADME, organism-based; set-up: route intravenous, dose 1 mg/kg, time <=24; conditions: in vivo; outline: as §2

For `CCn1nc2c(c1Nc1nc(-c3ccc(-n4cnc(C)c4)c(OC)n3)cs1)CCC2`, which IC50 (Cytochrome P450 1A2) is on record?
The IC50 was > 100000 nM.

What about the BPR [1] of the same compound?
The BPR was 0.37.

And the EC50 (Gamma-secretase [2])?
The EC50 was 202 nM.

What about the IC50 (Gamma-secretase [3]) of the same compound?
The IC50 was 33 nM.

What about the t1/2 [4] of the same compound?
Its t1/2 is 5.3 h.

And the IC50 (Gamma-secretase [5])?
Its IC50 is 209 nM.

What about the concentration at 72 h [6] of the same compound?
The concentration at 72 h was 337 ng/g.

What about the concentration at 72 h [7] of the same compound?
Its concentration at 72 h is 31 ng/g.

What about the Activity [8] of the same compound?
The Activity was 19%.

And the Activity [9]?
Its Activity is 50%.

What about the BPR [10] of the same compound?
The BPR was 0.46.

And the Stabilty [11]?
Its Stabilty is 51%.

What about the Tmax [12] of the same compound?
The Tmax was 4.98 min.

And the AUC [13]?
Its AUC is 1257 ng·h/mL.

What about the IC50 (Gamma-secretase [14]) of the same compound?
Its IC50 is 19 nM.

And the IC50 (Cytochrome P450 2C9)?
Its IC50 is > 100000 nM.

What about the BPR [15] of the same compound?
The BPR was 0.37.

What about the Activity [16] of the same compound?
The Activity was 31%.

And the Cmax [17]?
Its Cmax is 549 ng/mL.

For `COc1nc(-c2csc(Nc3c4c(nn3CCF)CCCC4)n2)ccc1-n1cnc(C)c1`, which IC50 (Cytochrome P450 1A2) is on record?
The IC50 was > 100000 nM.

What about the BPR [1] of the same compound?
Its BPR is 0.81.

And the EC50 (Gamma-secretase [2])?
The EC50 was 187 nM.

What about the IC50 (Gamma-secretase [3]) of the same compound?
The IC50 was 47 nM.

What about the t1/2 [4] of the same compound?
Its t1/2 is 2.6 h.

What about the IC50 (Gamma-secretase [5]) of the same compound?
The IC50 was 100 nM.

And the concentration at 72 h [6]?
The concentration at 72 h was 105 ng/g.

And the concentration at 72 h [7]?
Its concentration at 72 h is 39 ng/g.

And the Activity [8]?
Its Activity is 18%.

And the Activity [9]?
Its Activity is 45%.

What about the BPR [10] of the same compound?
The BPR was 0.57.

What about the Stabilty [11] of the same compound?
Its Stabilty is 100%.

And the Tmax [12]?
The Tmax was 4.98 min.

What about the AUC [13] of the same compound?
Its AUC is 669 ng·h/mL.

What about the IC50 (Gamma-secretase [14]) of the same compound?
The IC50 was 14 nM.

What about the IC50 (Cytochrome P450 2C9) of the same compound?
Its IC50 is 6800 nM.

What about the BPR [15] of the same compound?
The BPR was 0.53.

What about the Activity [16] of the same compound?
Its Activity is 36%.

And the Cmax [17]?
Its Cmax is 309 ng/mL.
